# Experimental data: article PMC4635973 (Journal of medicinal chemistry, 2015)
# Entries after “also recorded” stand apart in the source; their conditions may differ.
# T1: activin A binding to ActRIIA-ECD-Fc (Homo sapiens, UniProt P08476)
# T1 sequence (P08476 311-426): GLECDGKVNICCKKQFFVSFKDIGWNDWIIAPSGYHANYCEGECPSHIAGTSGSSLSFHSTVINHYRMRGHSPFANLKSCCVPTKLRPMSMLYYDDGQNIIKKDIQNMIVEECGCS
# T2: myostatin/ActRIIA-ECD complex binding with ALK4-ECD-Fc (Homo sapiens, UniProt O14793)
# T2 sequence (O14793 267-375): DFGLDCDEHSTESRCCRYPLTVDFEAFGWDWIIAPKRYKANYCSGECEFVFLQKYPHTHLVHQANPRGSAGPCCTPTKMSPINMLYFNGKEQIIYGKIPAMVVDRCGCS
# T3: activin A/ActRIIA-ECD complex binding to ALK4-ECD-Fc (Homo sapiens, UniProt P08476)
# T3 sequence (P08476 311-426): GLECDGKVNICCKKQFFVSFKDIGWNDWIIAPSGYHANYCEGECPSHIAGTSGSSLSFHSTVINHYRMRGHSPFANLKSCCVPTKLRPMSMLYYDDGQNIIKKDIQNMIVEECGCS
# B1: inhibin A: Purified inhibin A, naturally occurring activin antagonist, positive control in ovary culture (protein, UniProt P05111 233-366; P08476 311-426, looked up)
# Inhibin alpha chain: STPLMSWPWSPSALRLLQRPPEEPAAHANCHRVALNISFQELGWERWIVYPPSFIFHYCHGGCGLHIPPNLSLPVPGAPPTPAQPYSLLPGAQPCCAALPGTMRPLHVRTTSDGGYSFKYETVPNLLTQHCACI
# Inhibin beta A chain: GLECDGKVNICCKKQFFVSFKDIGWNDWIIAPSGYHANYCEGECPSHIAGTSGSSLSFHSTVINHYRMRGHSPFANLKSCCVPTKLRPMSMLYYDDGQNIIKKDIQNMIVEECGCS
# Tests used:
# [1] = test system: myostatin signaling in the −338FSHβ-Luc LβT2 cell line; assay: −338FSHβ-Luc LβT2 cell luciferase assay; assay type: cell-based, mouse; conditions: −338FSHβ-Luc LβT2 luciferase assay
# Method in brief: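 Stably transfected −338FSHβ-Luc LβT2 cells (5 × 10^4/well) were treated for 6 h at 37 °C in serum-free, phenol red-free DMEM-F12 with 1% P/S. Treatments: 0.2 nM activin A or 0.2 nM myostatin with DMSO or a test-compound dilution series. Luciferase measured in lysates. Triplicates in three experiments. IC50 from sigmoidal variable-slope fit, reported as means ± SD.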
# ovariectomized mice = assay: Kidney and liver histology and behavior of treated ovariectomized mice; assay type: in vivo, mouse
# Method in brief: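 Ovariectomized 12-week-old CD1 mice received s.c. vehicle or 60 mg/kg test compound twice daily for 2 days (4 doses). Kidney and liver were fixed in Modified Davidson's fixative for 5 days at 4 °C, embedded in paraffin and stained with H&E.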
# [2] = target: T1, activin A binding to ActRIIA-ECD-Fc; assay: Blitz competition binding: activin A with ActRIIA-ECD-Fc; conditions: 25 µM compound, activin A 1.6 µM
# Method in brief: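 Protein A biosensor (Blitz) loaded with ActRIIA-ECD-Fc, then dipped into activin A (final 1.6 µM) with solvent control or a single 25 µM test compound. Association was 120 s and dissociation 120 s in PBS. Real-time wavelength shift recorded.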
# [3] = test system: activin A-stimulated FSHβ promoter activation in −338FSHβ-luc LβT2 cells; assay: −338FSHβ-Luc LβT2 cell luciferase assay; assay type: cell-based; conditions: Mus musculus, 6 h, read-out: IC50 for activin A (selectivity test)
# [4] = test system: activin-stimulated FSH in ovariectomized mice; assay: Serum FSH in ovariectomized mice; assay type: in vivo, mouse; conditions: 15 mg/kg s.c. every 12 h, 4 doses
# Method in brief: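 Ovariectomized 12-week-old CD1 mice received s.c. test compound (15, 30 or 60 mg/kg) or vehicle (TBS or DMSO) twice daily for 2 days (4 doses). Fst288 control: 200 µg/kg, 3 doses. Serum FSH was measured by ELISA (sensitivity 0.35mIU/mL, 450 nm) as % of vehicle mean. 5–7 mice per group, 10 controls; one-way ANOVA with Tukey test.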
# [5] = target: T2, myostatin/ActRIIA-ECD complex binding with ALK4-ECD-Fc; assay: Blitz competition binding: myostatin/ActRIIA-ECD complex with ALK4-ECD-Fc; conditions: 25 µM compound
# Method in brief: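 Myostatin and ActRIIA-ECD were premixed 1:2 molar, final 1.6 µM in PBS. Binding was to ALK4-ECD-Fc immobilized on a protein A Blitz biosensor (50 ng/mL, 120 s). Sensor dipped into complex with solvent or 25 µM test compound; 120 s association, 120 s dissociation in PBS. Wavelength shift recorded.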
# [6] = target: T3, activin A/ActRIIA-ECD complex binding to ALK4-ECD-Fc; assay: Blitz competition binding: activin A/ActRIIA-ECD complex with ALK4-ECD-Fc; conditions: 25 µM compound, complex 1.6 µM
# Method in brief: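 ALK4-ECD-Fc (50 ng/mL) was immobilized on a protein A Blitz biosensor for 120 s. Activin A and ActRIIA-ECD were premixed 1:2 molar, final 1.6 µM in PBS. The sensor was dipped into this complex with solvent or test compound (0.4, 1.6, 6.25, 25 µM) for 120 s association, then 120 s dissociation in PBS. Real-time wavelength shift recorded.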
# [7] = test system: activin A-mediated ovarian cell proliferation; assay: Ovary ex vivo culture and BrdU assay; assay type: cell-based, mouse; conditions: 1 nM activin A, ovaries of 4-day-old CD1 mice, 4 days
# Method in brief: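 Ovaries from 4-day-old CD1 mice were cultured on 0.4-µm membrane inserts in DMEM/F12 with 0.03% BSA for 4 days. Treatments: 1 nM activin A with DMSO, 200 µM test compound, 4 nM Fst288 or 8 nM inhibin A. Then 10 µM BrdU for 24 h. Genomic DNA (150 ng, heat-denatured) was dot-blotted, probed with anti-BrdU and HRP secondary, detected by ECL and quantified by densitometry. Three independent experiments; one-way ANOVA with Tukey test.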
Molecule,"Selectivity, IC50 for activin A versus IC50 for myostatin [1]","Histopathology of the kidney and liver tissue (H&E) (ovariectomized mice; 60 mg/kg s.c. twice daily, 4 doses, ovariectomized mice)","Behavior after injection (ovariectomized mice; s.c. injection, ovariectomized mice)","Adverse effects in efficacy studies (ovariectomized mice; treated mice, efficacy studies)",Interference with activin A binding with ActRIIA-ECD-Fc [2],IC50 [3],Effect on serum FSH levels compared with control [4],Blocking of myostatin/ActRIIA complex binding with ALK4 [5],Antagonism of activin A/ActRIIA-ECD complex binding with ALK4-ECD-Fc [6],Inhibition of exogenous activin A-mediated ovarian cell proliferation (BrdU) ([7]; 200 µM compound),Inhibition of exogenous activin A-mediated ovarian cell proliferation (BrdU) ([7]; 8 nM)
CCn1c(-c2cccnc2)nc2cc(NC(=O)COC)cc(C(=O)NCc3ccccc3)c21 [NUCC-555],~10 fold,unchanged,normal behavior,No adverse effects,weakly interfere,5.37 ± 4.01 µM,no significant effect,no blocking activity,nearly complete antagonist; also recorded: completely blocked,completely inhibited,
CC(C)(O)C#Cc1ccc(CN2CCC[C@@H](CCC(=O)N3CCOCC3)C2)s1 [NUCC-474],,,,,,,,,,only partially inhibited,
B1,,,,,,,,,,,completely inhibited
